In ChEMBL document CHEMBL2346534, “Design, synthesis and in vitro anti-proliferative activity of 4,6-quinazolinediamines as potent EGFR-TK inhibitors” (Eur J Med Chem, 2013):

Columns and labels:
[1] = system: SK-MEL-28; experiment: Cytotoxicity against human SK-MEL-28 cells assessed as cell growth at 10^-5 M after 48 hrs by SRB assay; format: functional; details: SK-MEL-28, 48 h, read-out: Activity
Summary of the method: (§1)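 NCI 60-panel single-dose primary screen at 10^-5 M. Cells are grown in RPMI 1640 with 5% FBS and 2 mM L-glutamine and preincubated 24 h at 37 °C. Drug exposure is 48 h. Cells are TCA-fixed, stained with SRB and absorbance is read at 515 nm. Results are reported as percent growth of treated cells versus untreated controls, corrected using time-zero plates.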

[2] = system: MDA-MB-435; experiment: Cytotoxicity against human MDA-MB-435 cells assessed as cell growth at 10^-5 M after 48 hrs by SRB assay; format: functional; details: MDA-MB-435, 48 h, read-out: Activity
Summary of the method: (§2)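 NCI 60 single-dose screen at 10^-5 M. Cells in RPMI 1640 with 5% FBS and 2 mM L-glutamine, preincubated 24 h at 37 °C/5% CO2. Drug from DMSO stock, then 48 h exposure. TCA fixation, SRB staining, absorbance at 515 nm. Result given as percent growth of treated cells relative to untreated control.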

[3] = system: M14; experiment: Cytotoxicity against human M14 cells assessed as cell growth at 10^-5 M after 48 hrs by SRB assay; format: functional; details: M14, 48 h, read-out: Activity; summary of the method: as §2
[4] = system: Malme-3M; experiment: Cytotoxicity against human MALME-3M cells assessed as cell growth at 10^-5 M after 48 hrs by SRB assay; format: functional; details: read-out: Activity; summary of the method: as §2
[5] = system: U-251; experiment: Cytotoxicity against human U251 cells assessed as cell growth at 10^-5 M after 48 hrs by SRB assay; format: functional; details: U-251, 48 h, read-out: Activity
Summary of the method: (§3)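 NCI primary single-dose screen at 10^-5 M. Cells grown in RPMI 1640 with 5% FBS and 2 mM L-glutamine, given 24 h before drug addition, then 48 h exposure at 37 °C, 5% CO2. Cells TCA-fixed, stained with SRB, read at 515 nm. Reported as percent growth of treated cells relative to untreated controls.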

[6] = system: SNB-19; experiment: Cytotoxicity against human SNB19 cells assessed as cell growth at 10^-5 M after 48 hrs by SRB assay; format: functional; details: SNB-19, 48 h, read-out: Activity; summary of the method: as §1
[7] = system: SF-539; experiment: Cytotoxicity against human SF539 cells assessed as cell growth at 10^-5 M after 48 hrs by SRB assay; format: functional; details: SF-539, 48 h, read-out: Activity; summary of the method: as §1
[8] = system: SF-295; experiment: Cytotoxicity against human SF295 cells assessed as cell growth at 10^-5 M after 48 hrs by SRB assay; format: functional; details: SF-295, 48 h, read-out: Activity; summary of the method: as §1
[9] = system: SF-268; experiment: Cytotoxicity against human SF268 cells assessed as cell growth at 10^-5 M after 48 hrs by SRB assay; format: functional; details: SF-268, 48 h, read-out: Activity; summary of the method: as §1
[10] = system: SW-620; experiment: Cytotoxicity against human SW620 cells assessed as cell growth at 10^-5 M after 48 hrs by SRB assay; format: functional; details: SW-620, 48 h, read-out: Activity; summary of the method: as §3
[11] = system: HCT-116; experiment: Cytotoxicity against human HCT116 cells assessed as cell growth at 10^-5 M after 48 hrs by SRB assay; format: functional; details: HCT-116, 48 h, read-out: Activity; summary of the method: as §2
[12] = system: HCC 2998; experiment: Cytotoxicity against human HCC2998 cells assessed as cell growth at 10^-5 M after 48 hrs by SRB assay; format: functional; details: HCC 2998, 48 h, read-out: Activity; summary of the method: as §2
[13] = system: NCI-H460; experiment: Cytotoxicity against human NCI-H460 cells assessed as cell growth at 10^-5 M after 48 hrs by SRB assay; format: functional; details: NCI-H460, 48 h, read-out: Activity; summary of the method: as §1
[14] = system: NCI-H322M; experiment: Cytotoxicity against human NCI-H322M cells assessed as cell growth at 10^-5 M after 48 hrs by SRB assay; format: functional; details: read-out: Activity; summary of the method: as §1
[15] = system: NCI-H226; experiment: Cytotoxicity against human NCI-H226 cells assessed as cell growth at 10^-5 M after 48 hrs by SRB assay; format: functional; details: NCI-H226, 48 h, read-out: Activity; summary of the method: as §1
[16] = system: HOP-62; experiment: Cytotoxicity against human HOP62 cells assessed as cell growth at 10^-5 M after 48 hrs by SRB assay; format: functional; details: HOP-62, 48 h, read-out: Activity; summary of the method: as §2
[17] = system: MOLT-4; experiment: Cytotoxicity against human MOLT4 cells assessed as cell growth at 10^-5 M after 48 hrs by SRB assay; format: functional; details: MOLT-4, 48 h, read-out: Activity; summary of the method: as §1
[18] = system: K562; experiment: Cytotoxicity against human K562 cells assessed as cell growth at 10^-5 M after 48 hrs by SRB assay; format: functional; details: K562, 48 h, read-out: Activity; summary of the method: as §2
[19] = system: CCRF-CEM; experiment: Cytotoxicity against human CCRF-CEM cells assessed as cell growth at 10^-5 M after 48 hrs by SRB assay; format: functional; details: read-out: Activity; summary of the method: as §2
[20] = system: MDA-MB-468; experiment: Cytotoxicity against human MDA-MB-468 cells assessed as cell growth at 10^-5 M after 48 hrs by SRB assay; format: functional; details: MDA-MB-468, 48 h, read-out: Activity; summary of the method: as §1
[21] = system: T47D; experiment: Cytotoxicity against human T47D cells assessed as cell growth at 10^-5 M after 48 hrs by SRB assay; format: functional; details: read-out: Activity; summary of the method: as §3
[22] = system: MDA-MB-231; experiment: Cytotoxicity against human MDA-MB-231 cells assessed as cell growth at 10^-5 M after 48 hrs by SRB assay; format: functional; details: MDA-MB-231, 48 h, read-out: Activity; summary of the method: as §2
[23] = system: MCF7; experiment: Cytotoxicity against human MCF7 cells assessed as cell growth at 10^-5 M after 48 hrs by SRB assay; format: functional; details: MCF7, 48 h, read-out: Activity; summary of the method: as §2
[24] = system: SN12C; experiment: Cytotoxicity against human SN12C cells assessed as cell growth at 10^-5 M after 48 hrs by SRB assay; format: functional; details: read-out: Activity; summary of the method: as §1
[25] = system: CAKI-1; experiment: Cytotoxicity against human Caki1 cells assessed as cell growth at 10^-5 M after 48 hrs by SRB assay; format: functional; details: CAKI-1, 48 h, read-out: Activity; summary of the method: as §2
[26] = system: A498; experiment: Cytotoxicity against human A498 cells assessed as cell growth at 10^-5 M after 48 hrs by SRB assay; format: functional; details: A498, 48 h, read-out: Activity; summary of the method: as §2
[27] = system: 786-0; experiment: Cytotoxicity against human 786-0 cells assessed as cell growth at 10^-5 M after 48 hrs by SRB assay; format: functional; details: 786-0, 48 h, read-out: Activity; summary of the method: as §2
[28] = system: SK-OV-3; experiment: Cytotoxicity against human SKOV3 cells assessed as cell growth at 10^-5 M after 48 hrs by SRB assay; format: functional; details: SK-OV-3, 48 h, read-out: Activity; summary of the method: as §1
[29] = Cytotoxicity against human NCI-ADR-RES cells assessed as cell growth at 10^-5 M after 48 hrs by SRB assay; format: functional; details: read-out: Activity; summary of the method: as §1
[30] = system: IGROV-1; experiment: Cytotoxicity against human IGROV1 cells assessed as cell growth at 10^-5 M after 48 hrs by SRB assay; format: functional; details: IGROV-1, 48 h, read-out: Activity; summary of the method: as §2
[31] = system: UACC-62; experiment: Cytotoxicity against human UACC62 cells assessed as cell growth at 10^-5 M after 48 hrs by SRB assay; format: functional; details: UACC-62, 48 h, read-out: Activity; summary of the method: as §3
[32] = target: Epidermal growth factor receptor (Homo sapiens, UniProt P00533); details: at 10 µM;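 also: EGFR tyrosine kinase activity on a poly(Glu,Tyr) substrate, read out by Kinase-Glo Plus luminescence after a 40 min reaction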
Epidermal growth factor receptor, sequence (P00533 whole entry): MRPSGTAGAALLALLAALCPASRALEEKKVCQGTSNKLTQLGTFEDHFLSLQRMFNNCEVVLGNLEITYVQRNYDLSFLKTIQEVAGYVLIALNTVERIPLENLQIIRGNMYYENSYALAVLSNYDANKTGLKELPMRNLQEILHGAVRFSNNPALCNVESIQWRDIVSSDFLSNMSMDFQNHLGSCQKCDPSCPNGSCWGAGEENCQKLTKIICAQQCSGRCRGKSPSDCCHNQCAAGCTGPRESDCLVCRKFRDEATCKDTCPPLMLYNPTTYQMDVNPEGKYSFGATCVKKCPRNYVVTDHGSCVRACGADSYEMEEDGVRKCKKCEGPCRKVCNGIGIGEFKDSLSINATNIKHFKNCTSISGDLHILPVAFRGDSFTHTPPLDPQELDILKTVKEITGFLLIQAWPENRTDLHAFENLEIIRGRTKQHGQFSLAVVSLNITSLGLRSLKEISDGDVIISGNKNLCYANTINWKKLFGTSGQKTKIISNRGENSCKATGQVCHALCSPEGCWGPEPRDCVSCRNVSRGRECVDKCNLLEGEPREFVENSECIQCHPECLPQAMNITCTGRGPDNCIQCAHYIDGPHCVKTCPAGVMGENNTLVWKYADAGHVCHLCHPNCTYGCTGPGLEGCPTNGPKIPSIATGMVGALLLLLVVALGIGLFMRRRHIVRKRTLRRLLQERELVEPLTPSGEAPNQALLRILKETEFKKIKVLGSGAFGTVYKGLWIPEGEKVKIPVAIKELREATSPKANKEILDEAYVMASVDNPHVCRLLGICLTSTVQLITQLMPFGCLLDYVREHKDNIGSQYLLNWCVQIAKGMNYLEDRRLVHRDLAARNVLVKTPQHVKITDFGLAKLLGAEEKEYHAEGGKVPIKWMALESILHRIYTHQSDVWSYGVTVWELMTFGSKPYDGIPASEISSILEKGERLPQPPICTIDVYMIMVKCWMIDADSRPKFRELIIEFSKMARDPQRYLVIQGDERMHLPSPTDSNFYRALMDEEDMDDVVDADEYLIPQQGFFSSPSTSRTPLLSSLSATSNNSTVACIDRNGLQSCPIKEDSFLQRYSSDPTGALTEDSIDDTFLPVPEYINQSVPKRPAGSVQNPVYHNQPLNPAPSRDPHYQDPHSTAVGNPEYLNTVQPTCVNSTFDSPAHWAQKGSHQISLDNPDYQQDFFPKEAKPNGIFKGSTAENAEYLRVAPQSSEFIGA

Row | Structure (SMILES) | growth at 10 µM [1] | growth at 10 µM [2] | growth at 10 µM [3] | growth at 10 µM [4] | growth at 10 µM [5] | growth at 10 µM [6] | growth at 10 µM [7] | growth at 10 µM [8] | growth at 10 µM [9] | growth at 10 µM [10] | growth at 10 µM [11] | growth at 10 µM [12] | growth at 10 µM [13] | growth at 10 µM [14] | growth at 10 µM [15] | growth at 10 µM [16] | growth at 10 µM [17] | growth at 10 µM [18] | growth at 10 µM [19] | growth at 10 µM [20] | also measured
1 | CCOC(=O)/C(C#N)=C\Nc1ccc2ncnc(Nc3ccccc3Cl)c2c1 | 119% | 100% | 119% | 156% | 96.3% | 94.5% | 111% | 102% | 106% | 116% | 113% | 117% | 98.7% | 47% | 116% | 99.1% | 86.2% | 88.6% | 93.1% | 34.7% | growth at 10 µM [21]: 77.6%; growth at 10 µM [22]: 86.9%; growth at 10 µM [23]: 110%; growth at 10 µM [24]: 98.8%; growth at 10 µM [25]: 45%; growth at 10 µM [26]: 63.7%; growth at 10 µM [27]: 91.3%; growth at 10 µM [28]: 107%; growth at 10 µM [29]: 99.6%; growth at 10 µM [30]: 79.7%; growth at 10 µM [31]: 107%; inhibition [32]: 94%
2 | CCOC(=O)/C(C#N)=C\Nc1ccc2ncnc(Nc3ccc(Cl)cc3Cl)c2c1 | 109% | 75.7% | 106% | 140% | 81.3% | 86.4% | 92.7% | 82.2% | 73% | 100% | 92.9% | 119% | 84.8% | 75.7% | 99.8% | 101% | 58.8% | 59.7% | 70.9% | 56.4% | growth at 10 µM [21]: 58.6%; growth at 10 µM [22]: 85.2%; growth at 10 µM [23]: 87.6%; growth at 10 µM [24]: 89.5%; growth at 10 µM [25]: 39%; growth at 10 µM [26]: 48.7%; growth at 10 µM [27]: 82.6%; growth at 10 µM [28]: 97%; growth at 10 µM [29]: 85.4%; growth at 10 µM [30]: 55%; growth at 10 µM [31]: 90%; inhibition [32]: 92%
3 | CCOC(=O)/C(C#N)=C\Nc1ccc2ncnc(Nc3ccc(Cl)cc3)c2c1 | 105% | 70.5% | 106% | 142% | 84.7% | 88% | 103% | 74.3% | 76.1% | 97.3% | 84.5% | 101% | 70% | 22.6% | 99.3% | 107% | 50.1% | 61.4% | 50.1% | 26.6% | growth at 10 µM [21]: 72.7%; growth at 10 µM [22]: 93.1%; growth at 10 µM [23]: 111%; growth at 10 µM [24]: 87%; growth at 10 µM [25]: 32.6%; growth at 10 µM [26]: 53.1%; growth at 10 µM [27]: 83.1%; growth at 10 µM [28]: 85%; growth at 10 µM [29]: 72%; growth at 10 µM [30]: 52.4%; growth at 10 µM [31]: 103%; inhibition [32]: 100%
